# This is a sample that favours compounds with a hit; in the whole collection about 2.2% have one here.
# DYRK1A inh: rat Dyrk1A kinase inhibitors, primary screen, biochemical, single point, plate reader | Dual specificity tyrosine-phosphorylation-regulated kinase 1A (Rattus norvegicus), Q63470 | ADP-Glo luminescence, NFATc1 peptide | inhibition, % at 12.5 µM | hit rate 0.43% among 310,000 | AID 504441, 2011; in the data active = inhibition above about 50%
# dFosB activator: activators of delta FosB homodimer, primary screen, biochemical, fluorescence polarization, TAMRA-CDK5 oligo, single point; Protein FosB (Mus musculus), P13346; purified delta FosB; percent of positive-control signal above neutral wells; activation, % at 25 µM; hit rate 0.99% among 340,000;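 active = mean activation above about 17%, with every replicate also reaching it, limit read from the data, passing the limit was not always enough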
# CDK5 p35 inh: inhibitors of human CDK5/p35 kinase, primary screen, biochemical, single concentration; Recombinant CDK5/p35, ADP-Glo luminescence, 60 min; inhibition, % at 10 µM; hit rate 0.01% among 330,000; AID 488839, 2010;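 active = highest replicate inhibition of at least 50% and at least 75% of replicates reaching 50%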
# Target sequence (Q00535 whole entry, looked up): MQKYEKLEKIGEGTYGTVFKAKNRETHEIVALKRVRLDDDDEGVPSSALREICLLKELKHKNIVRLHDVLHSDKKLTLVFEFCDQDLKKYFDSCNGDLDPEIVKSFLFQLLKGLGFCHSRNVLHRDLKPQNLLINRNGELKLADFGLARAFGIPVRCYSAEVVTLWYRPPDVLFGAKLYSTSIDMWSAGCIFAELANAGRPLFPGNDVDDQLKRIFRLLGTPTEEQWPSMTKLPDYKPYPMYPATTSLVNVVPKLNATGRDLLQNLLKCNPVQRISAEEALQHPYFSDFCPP
# Target sequence (Q15078 whole entry, looked up): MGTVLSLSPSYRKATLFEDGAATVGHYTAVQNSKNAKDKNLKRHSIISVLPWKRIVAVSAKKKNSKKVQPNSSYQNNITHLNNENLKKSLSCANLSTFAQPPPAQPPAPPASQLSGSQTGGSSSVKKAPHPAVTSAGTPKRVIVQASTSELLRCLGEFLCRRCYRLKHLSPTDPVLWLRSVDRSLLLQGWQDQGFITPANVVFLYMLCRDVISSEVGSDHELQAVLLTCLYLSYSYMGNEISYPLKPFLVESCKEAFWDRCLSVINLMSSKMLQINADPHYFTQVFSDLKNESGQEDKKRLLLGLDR
# Rtt109 HAT inh: inhibitors of C. albicans Rtt109/Vps75 HAT, primary screen, biochemical, ThioGlo CoA-SH fluorescence, plate reader; Histone acetyltransferase RTT109 (Candida albicans (strain SC5314 / ATCC MYA-2876)), …; inhibition, % at 34.9 µM; AID 540336, 2011; hit rate 0.16% among 330,000; purified Rtt109/Vps75, 4 h;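 active = inhibition of at least 50% in every replicate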
# CAL PDZ FP-1: CAL PDZ peptide-binding inhibitors, primary screen, biochemical, fluorescence polarization, Cer-tagged CAL PDZ, HTS | purified CAL PDZ, TMR-peptide fluorescence polarization, 1 h | inhibition, % at 20 µM | hit rate 0.02% among 330,000 | AID 504414, 2011;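 active = highest replicate inhibition of at least 40%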
#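 Material: tagged CAL PDZ domain; buffer or medium: 25 mM sodium phosphate pH 7.4, 150 mM NaCl, TCEP, IgG, Thesit; compound dosing: single point, 20 µM; schedule: 1 h incubation at room temperature before polarization reading; measured by: FP readout, S and P plane fluorescence; read-out basis: percent inhibition from loss of millipolarization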
# CAL PDZ FP-2: untagged CAL PDZ binding inhibitors, primary screen, biochemical, fluorescence polarization, HTS; Golgi-associated PDZ and coiled-coil motif-containing protein (Homo sapiens), Q9HD26; purified CAL PDZ, TMR-peptide fluorescence polarization, 1 h; inhibition, % at 24.9 µM; hit rate 0.92% among 300,000;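 active = mean inhibition of at least 30% with at least half of replicates also reaching 30%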
# A number is an active result; . = inactive; / = no result given.
SMILES,DYRK1A inh,dFosB activator,CDK5 p35 inh,Rtt109 HAT inh,CAL PDZ FP-1,CAL PDZ FP-2
CC(C(=O)O)c1cccc(C(=O)c2ccccc2)c1 (stereo not given),.,.,.,.,.,32
O=S(=O)(c1cc(C(F)(F)F)ccc1Cl)N1CCN(c2ncnc3ccccc23)CC1,.,.,.,.,.,61.8
COc1ccc(N(C(=O)c2ccco2)C(C(=O)NC2CCCC2)c2cccs2)cc1 (stereo not given),.,.,.,.,.,.
O=C(CN1C(=O)NC2(CCCC2)C1=O)N1CCN(c2ccccc2Cl)CC1,.,.,.,.,.,.
O=C(NCc1ccc2c(c1)OCO2)c1cc2n(n1)C(C(F)(F)F)CC(c1ccc3c(c1)OCO3)N2 (stereo not given),.,21,.,.,/,.
COc1ccc(C2CC(=O)c3c(C)nc(N4CCN(c5ccccc5)CC4)nc3C2)cc1 (stereo not given),.,.,.,.,.,37.8
CC(C)(C)C(=O)N1CCN(CCN2C(=O)c3cccc4cccc(c34)C2=O)CC1,/,.,.,.,.,.
Cn1c(Oc2ccccc2NCc2cccc(Br)c2)cc(=O)n(C)c1=O,.,.,.,.,.,79.1
CC(C)(C)N(Cc1ccccc1)C(=O)COC(=O)c1ccc(S(=O)(=O)N2CCOCC2)cc1,.,.,.,.,.,39.1
COc1cc(NS(=O)(=O)c2cn(C)cn2)cc(OC)c1,.,.,.,.,.,.
c1cc2ccc3ccc(-n4cnnn4)c4ccc(c1)c2c34,.,25.1,.,.,/,118.9
COc1cc(NC(=O)c2ccc(F)cc2)c(OC)cc1Cl,.,.,.,.,.,.
C/C(=N\OC(=O)c1cccc(C(F)(F)F)c1)c1sc(-c2ccccc2)nc1C,/,.,.,.,.,51.5
N#C/C(=C\c1ccc(O)cc1)C(=O)NCc1cccc(Cl)c1,51.0,.,.,.,.,.
Cc1c(CN2CCC(CO)(CCOc3ccccc3)CC2)[nH]c2c(Cl)cccc12,.,21.3,.,.,.,.
CCN(c1ccc(OC)cc1)S(=O)(=O)c1nnc(NC(=O)COc2ccc(F)cc2)s1,.,.,.,.,.,.
Nc1ccc(Oc2ccc([N+](=O)[O-])cc2[N+](=O)[O-])cc1,.,.,.,.,.,.
CC1CCCCN1C(=O)c1cccc(NC(=O)c2ccccc2)c1 (stereo not given),.,.,.,/,.,75.7
CN1CCN(c2ccc(Cl)cc2NC(=O)C2COc3ccccc3O2)CC1 (stereo not given),.,.,.,.,.,70.5
Cc1noc(C)c1NC(=O)N(C)C[C@H]1Oc2c(NC(=O)C3CCCCC3)cccc2C(=O)N([C@H](C)CO)C[C@@H]1C,.,.,.,.,.,.
CCN(CC)CCNC(=O)c1c(C)n(-c2ccccc2)c2cc(Br)c(OC)cc12,.,25.9,.,.,.,.
CC(C)C(=O)Nc1nnc(S(=O)(=O)N(C)c2ccc(Cl)cc2)s1,.,.,.,.,/,44.9
COc1ccc(N/C(C)=C2/C(=O)C(=O)N(CCO)C2c2ccc([N+](=O)[O-])cc2)cc1 (stereo not given),.,.,.,.,.,.
Cn1cnnc1SCC(=O)Nc1cc(S(=O)(=O)N2CCCCCC2)ccc1Cl,.,.,.,.,.,.
COc1ccc(C(=O)NCC(=O)OCC(=O)c2ccc(Cl)cc2)cc1OC,.,.,.,.,.,33.9
SMILES,DYRK1A inh,dFosB activator,CDK5 p35 inh,Rtt109 HAT inh,CAL PDZ FP-1,CAL PDZ FP-2
Cc1ccc(S(=O)(=O)CCc2nnc(NC(=O)C3CCCCC3)s2)cc1,.,.,.,.,.,.
CCOC(=O)c1cc(CC)sc1NC(=O)COC(=O)c1cc[n+]([O-])cc1,.,.,.,.,.,.
CN(C)CCOC1c2ccccc2CCc2ccc3ccccc3c21 (stereo not given),.,.,.,.,.,/
S=C(N/N=C/c1ccc2ncccc2c1)Nc1ccccc1,.,.,.,.,.,32.9
O=C(CSc1nnnn1-c1ccccc1)Nc1ncc(Cc2cc(Cl)ccc2Cl)s1,.,.,.,.,.,.
Cc1cccc(C(=O)Nc2sc(-c3ccccc3)cc2C(=O)O)c1,.,.,.,.,.,42.9
O=C1CCN(Cc2ccccc2)C(=O)N1,.,.,.,.,.,.
Cc1cc(C)c(C)c(S(=O)(=O)N2CCN(C(=O)c3cc(S(=O)(=O)N4CCOCC4)ccc3F)CC2)c1C,.,.,.,.,.,.
COc1cccc(CN2CC(C(=O)N(C)Cc3ccc(C)cc3)CCC2=O)c1 (stereo not given),.,.,.,.,.,.
O=C(c1cccc(Cl)c1)N1CCC(C(=O)N2CCN(Cc3ccccc3)CC2)CC1,.,.,.,.,.,45.2
COc1cc(C#N)ccc1OCC(=O)NCCC1=CCCCC1,.,.,.,.,.,.
COc1ccc(-n2c(SCC(=O)Nc3cc(C)on3)nc3c([nH]c4ccccc43)c2=O)cc1,.,.,.,.,.,/
CCN1CCN(C(c2cccnc2)c2c(NC(=O)c3ccco3)sc(C)c2C)CC1 (stereo not given),/,.,.,.,.,46.0
c1cc(-c2nnc(-c3ccncc3)o2)ccn1,.,.,.,.,/,49
CC(NC(=O)c1ccco1)C(=O)O (stereo not given),.,.,.,.,.,.
CCOC(=O)CCS(=O)(=O)c1nc(-c2ccccc2)cc(C(F)(F)F)n1,.,.,.,.,.,.
O=C(N[C@@H](Cc1c[nH]c2ccccc12)C(=O)O)C1CCN(S(=O)(=O)c2cccs2)CC1,.,.,.,.,/,70.6
O=C(CC1(O)C(=O)Nc2ccccc21)c1ccc2c(c1)OCO2 (stereo not given),.,.,.,/,.,.
O=C(Nc1cc(S(=O)(=O)N2CCOCC2)ccc1N1CCOCC1)c1cccc(S(=O)(=O)N2CCCCC2)c1,.,.,.,.,.,.
CCOC(=O)N1CCC(=NNC(=O)c2cc3ccccc3cc2O)CC1,.,.,.,.,.,/
